MrgX1 antag = antagonists of human MrgX1 receptor, primary screen, HEK293 cells, Fluo-4 calcium flux; Mas-related G-protein coupled receptor member X1 (Homo sapiens), Q96LB2; BAM8-22 antagonism; stronger effect = lower value; B-score at 10 µM; hit rate 1.3% among 310,000;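 active = calcium-response B-score plate-corrected more than 3 library SD below zero, starting fluorescence within 5 deviations, no agonist response on first addition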;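 note: peak minus trough fluorescence over baseline after final BAM8-22 challenge near maximal dose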
Target sequence (Q96LB2 whole entry, looked up): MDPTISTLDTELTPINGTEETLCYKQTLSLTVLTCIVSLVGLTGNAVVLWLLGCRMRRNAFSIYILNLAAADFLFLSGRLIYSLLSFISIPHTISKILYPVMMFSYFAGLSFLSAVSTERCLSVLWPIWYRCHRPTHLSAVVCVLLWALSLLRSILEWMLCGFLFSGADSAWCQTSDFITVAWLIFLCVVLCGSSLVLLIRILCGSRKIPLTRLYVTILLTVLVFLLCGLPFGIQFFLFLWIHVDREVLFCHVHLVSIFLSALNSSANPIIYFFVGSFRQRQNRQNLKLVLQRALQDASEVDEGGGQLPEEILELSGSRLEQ
MrgX1 ag = agonists of human MrgX1 receptor, primary screen, HEK293 cells, Fluo-4 calcium flux; Mas-related G-protein coupled receptor member X1 (Homo sapiens), Q96LB2; Fluo-4 calcium fluorescence, agonist mode; stronger effect = higher value; B-score at 10 µM; hit rate 0.44% among 310,000; AID 588627, 2011;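 active = calcium response B-score plate-corrected fluorescence ratio at least 3 library SD, with starting fluorescence B-score inside 5 SD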
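times = overnight plating, then 30 min 37 °C plus 30 min room-temperature dye loading | assay system = stable human MrgX1 HEK293 cell line | input = fifteen thousand cells per well | signal = kinetic calcium dye fluorescence, Fluo-4 NW | dosing = compound delivered in addition one of three | read-out = B-scored fluorescence response ratio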
RGS4 act = RGS4 potentiators or activators, primary screen, cell-based, HEK293 M3R inducible RGS4, calcium flux; carbachol calcium flux Fluo4; stronger effect = lower value; B-score at 10 µM; hit rate 0.92% among 310,000; AID 463111, 2010;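 active = B-score of the integrated calcium signal more than 4 SD below the library mean, with starting fluorescence not abnormally high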;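 note: negative B-score means reduced calcium response which marks RGS4 activation or potentiation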
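Assay system: Inducible-RGS4 HEK293 cells carrying M3 receptor | Schedule: Compound preincubation 20 min at room temperature before agonist | Signal: Kinetic calcium fluorescence imaging with Fluo4-AM dye, 2 µM | Read-out basis: B score from integrated fluorescence ratio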
MrgX1 allo act = positive allosteric modulators of MrgX1, primary screen, HEK293 cells, Fluo-4 calcium flux | hit rate 0.63% among 310,000 | FDSS; stronger effect = higher value | B-score at 10 µM;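 active = plate-corrected calcium response at least 3 library SD above typical, normal starting fluorescence, not activating the receptor alone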;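 note: compound read alongside a low EC10 to EC30 dose of BAM8-22 agonist; peak minus trough fluorescence over baseline measured at the second addition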
RGS4 inh = RGS4 inhibitors, primary screen, cell-based, HEK293 M3R inducible RGS4, calcium flux | Regulator of G-protein signaling 4 (Homo sapiens), P49798 | Fluo-4 calcium flux; stronger effect = higher value; triggered by carbachol at its EC20 | B-score at 10 µM | hit rate 0.45% among 310,000 | AID 463165, 2010;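 active = B-score, a plate-corrected calcium signal, over three deviations above library mean, with baseline fluorescence within five deviations of library mean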;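 note: RGS4 expression induced by doxycycline in cells with stable M3 receptor; B-score is computed from the integrated fluorescence ratio over baseline after carbachol; higher B-score means a larger calcium signal and so more RGS4 inhibition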
Target sequence (P49798 whole entry, looked up): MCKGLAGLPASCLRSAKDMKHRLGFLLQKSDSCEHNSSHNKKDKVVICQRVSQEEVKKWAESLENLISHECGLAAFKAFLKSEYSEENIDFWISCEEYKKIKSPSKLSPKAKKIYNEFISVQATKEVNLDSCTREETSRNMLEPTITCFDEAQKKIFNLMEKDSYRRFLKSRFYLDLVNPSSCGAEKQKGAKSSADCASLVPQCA
RGS4 block valid = enhanced carbachol calcium response, M3R/RGS4 cells, RGS4 inhibitor project, cell-based, validation screen, HEK293 M3R/RGS4, calcium flux; shares compounds with RGS4 inh; carbachol calcium Fluo-4 fluorescence; carbachol added at its EC20; 0 = buffer wells, 100 = carbachol control; calcium response, % at 10 µM; hit rate 65% among 1,700; AID 492999, 2010;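 active = duplicate-averaged calcium response above the buffer-only control mean plus 5 SD of those controls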;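 note: integrated fluorescence ratio F max minus min over baseline F0; higher response in RGS4-induced cells means RGS4 inhibition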
M3R Ca ctr = carbachol calcium response in non-induced M3R cells, confirmation, counter-screen for RGS4 inhibitor project, cell-based, HEK293 M3R; activity (percent), % at 10 µM; hit rate 20% among 1,900; AID 493000, 2010; shares compounds with RGS4 inh; carbachol calcium Fluo-4; submaximal (EC20) carbachol stimulus; buffer wells 0%, carbachol control wells 100%; call rule not given here;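 note: RGS4 induction absent so cells express M3R without RGS4; higher means more calcium signal and flags a non-specific hit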
RGS4 inh ctr2 = second RGS4 inhibitor counter-screen in uninduced cells lacking carbachol. shares compounds with RGS4 inh. HEK293 M3R/RGS4 non-induced, Fluo-4 calcium, no carbachol; normalised: buffer wells 0%, carbachol wells 100%. hit rate 22% among 1,900. AID 493001. calcium response (agonist-mode artifact), % at 10 µM;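 active = duplicate-averaged calcium rise in uninduced cells above buffer wells' mean plus 5 SD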
An asterisk follows results filed as active; i = inactive; · = no result given. An excerpt weighted towards active compounds, which were near 3.5% of everything screened.

SMILES	MrgX1 antag	MrgX1 ag	RGS4 act	MrgX1 allo act	RGS4 inh	RGS4 block valid	M3R Ca ctr	RGS4 inh ctr2
COc1ccc(Nc2cnn(-c3nc4ccccc4s3)c(=O)c2Cl)cc1	i	i	i	i	4.7*	11%*	i	i
Oc1ccc(N=Nc2ccccc2)o1	i	i	i	i	4.9*	7.5%*	i	i
CCOc1ccc(-c2c(C(=O)N/N=C/c3ccc(O)cc3)nnn2-c2nonc2N)cc1	i	i	i	i	i	·	·	·
Cc1cc(-c2cc(-c3ccc(Cl)cc3)nc(N)c2C#N)co1	i	i	i	i	9.8*	5.0%*	i	i
N#C/C(=C\c1cc([N+](=O)[O-])ccc1Cl)C(N)=O	i	i	i	i	5.8*	12%*	i	8.5%*
Cc1ccc(S(=O)(=O)c2cc3ccccc3oc2=O)cc1	i	i	i	i	i	·	·	·
CCOc1cc(C2C(C(=O)c3ccco3)=C(O)C(=O)N2CC2CCCO2)ccc1O (configuration not stated)	i	i	i	i	i	·	·	·
COc1ccc(CN(C(=O)CSc2nnc(-c3ccc(F)cc3)o2)c2ccc(F)cc2)cc1	i	i	i	i	i	·	·	·
N#C/C(=C\c1ccc([N+](=O)[O-])cc1)c1nc(C2CC2)cs1	i	i	i	i	13*	i	i	56%*
CCc1sc(C(C2C(=O)CC(C)(C)CC2=O)C2C(=O)CC(C)(C)CC2=O)cc1[N+](=O)[O-]	i	52*	i	i	30*	30%*	i	121%*
CCOC(=O)c1ccccc1NC(=O)N1CCn2c(C)ccc2C1CC (configuration not stated)	i	i	i	i	i	·	·	·
CC1(C)C([N+](=O)[O-])C(c2ccc(Cl)cc2)NC(c2ccc(Cl)cc2)C1[N+](=O)[O-] (configuration not stated)	i	i	i	i	i	·	·	·
COc1ccccc1Cc1nnc(NC(=O)C2CCN(C(=O)c3ccco3)CC2)s1	i	i	i	i	i	·	·	·
CCOC(=O)[C@@H]1[C@H]2COc3ccccc3[C@H]2N2C(=O)N(c3cccc(F)c3)C(=O)[C@]12C	i	i	i	i	i	i	i	i
O=C1NC(c2ccccc2)=C(c2nc3ccccc3s2)C(c2ccccc2)N1 (configuration not stated)	i	i	i	i	i	·	30%*	26%*
CC(C)C(=O)Nc1ncc(Cc2ccc(Cl)cc2)s1	i	i	i	i	i	·	·	·
Brc1ccc(-c2ccc(/C=N/Nc3nc(N4CCOCC4)nc(N4CCOCC4)n3)o2)cc1	i	i	i	i	i	·	·	·
Cc1cc(C)c(S(=O)(=O)c2ccc(Cl)cc2C)c(Cl)n1	i	i	i	i	i	·	·	·
CCOc1ccc(NS(=O)(=O)c2ccc(NS(=O)(=O)c3ccc(SC)cc3)cc2)cc1	-4.8*	i	i	i	5.2*	13%*	32%*	i
CCOc1ccc(CCNC(=O)C2CC(C)=CCC2C(=O)O)cc1OCC (configuration not stated)	i	i	i	i	i	·	·	·
COc1ccc(Nc2nnc(-c3ccccc3)c3ccccc23)cc1C(=O)N1CCCCC1	i	i	i	i	5*	148%*	88%*	i
CCc1nnc(NC(=O)c2cc(-c3ccncc3)nc3ccccc23)s1	i	i	i	i	4.9*	18%*	i	i
O=[N+]([O-])c1ccccc1-c1cc(-c2ccccc2O)n[nH]1	i	i	i	i	i	i	i	i
CCOC(=O)[C@@H]1[C@H]2COc3ccccc3[C@@H]2N2C(=O)N(c3ccccc3)C(=O)[C@@]12C	i	i	i	i	i	i	i	i
CC1CCc2cc(F)ccc2N1C(=O)CSc1nnc(-c2cccs2)n1C (configuration not stated)	i	i	i	i	i	·	·	·
SMILES	MrgX1 antag	MrgX1 ag	RGS4 act	MrgX1 allo act	RGS4 inh	RGS4 block valid	M3R Ca ctr	RGS4 inh ctr2
CCOc1cc(C(=O)NCc2ccccc2)ccc1OCC(=O)N1CCOCC1	i	i	i	i	i	·	·	·
COc1ccc(C(=O)N(C)Cc2ccon2)cc1OC1CCN(C(C)C)CC1	i	i	i	i	i	·	·	·
O=C(NCc1ccccc1)NC(=O)c1ccccc1F	i	i	i	i	i	·	·	·
COc1ccccc1/C=N/NC(=O)CC(=O)NCc1ccccc1	i	i	i	i	i	·	·	·
O=C(CSc1nc2nn(-c3ccccc3)c(=O)c-2c2n1CCCCC2)NCCCc1ccccc1	i	i	i	i	i	·	·	·
COc1ccc(/C=N/n2cnn(Cc3ccccc3Cl)c2=S)cc1	i	i	i	i	i	·	·	·
CCCCN(C(=O)c1c(C)noc1C)c1c(N)n(CCCC)c(=O)[nH]c1=O	i	i	i	i	i	·	·	·
CCN(CC(=O)NC(C)C)Cc1nc2c(Br)cc(Br)cc2c(=O)[nH]1	i	i	i	i	5*	25%*	i	12%*
